Laboratory results from ChEMBL document CHEMBL1144441, “Identification of a novel cardenolide (2''-oxovoruscharin) from Calotropis procera and the hemisynthesis of novel derivatives displaying potent in vitro antitumor activities and high in vivo tolerance: structure-activity relationship analyses” (J Med Chem, 2005).

Legend:
HCT-15 = assay: Concentration required for 50% growth inhibition of human HCT-15 cancer cell lines after 3 days of culture; format: functional, cell-based; conditions: HCT-15, 72 h
Outline: (§1)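 MTT overall-growth assay on the five lines. Cells were plated for 24 h at 10 000–40 000 cells/mL, depending on cell type. Nine concentrations from 10^-9 to 10^-5 M in semilog steps were applied for 72 h. Formazan was read at 570 nm against a 630 nm reference, in sextuplicate. IC50 = concentration reducing overall growth by 50% versus untreated control.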

Mus musculus = assay: Maximum tolerated dose after intraperitoneal administration in mouse (period of 28 days); format: functional
Outline: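 Healthy, non-tumour-bearing B6D2F1 mice given one acute intraperitoneal dose, three mice per dose group, doses 5, 10, 20, 40, 80, 120 and 160 mg/kg. Survival and body weight followed for 28 days after injection. MTD is the highest single dose causing no deaths over the period.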

LoVo = assay: Concentration required for 50% growth inhibition of human LoVo cancer cell lines after 3 days of culture; format: functional, cell-based; conditions: 72 h; outline: as §1
U373 MG = assay: Concentration required for 50% growth inhibition of human U373 cancer cell lines after 3 days of culture; format: functional, cell-based, U-373MG ATCC; conditions: 72 h; outline: as §1
[1] = Concentration required for 50% growth inhibition of human Hs 683 cancer cell lines after 3 days of culture; format: functional, cell-based; conditions: 72 h; outline: as §1
A549 = assay: Concentration required for 50% growth inhibition of human A549 cancer cell lines after 3 days of culture; format: functional, cell-based; conditions: A549, 72 h; outline: as §1
[2] = target: Sodium/potassium-transporting ATPase subunit alpha-1 (Sus scrofa, UniProt P05024); assay: In vitro inhibitory activity against porcine Na+/K+-ATPase
Outline: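 Porcine cerebral cortex Na+/K+-ATPase (3 × 10-3 units), preincubated 30 min at 37 °C in 30 mM Tris-HCl pH 7.4, 5 mM MgCl2 with inhibitor (1 to 50 000 nM). ADP formation coupled via pyruvate kinase/lactate dehydrogenase, excess phosphoenolpyruvate, to NADH oxidation.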

Structure (SMILES)	IC50 (HCT-15)	MTD (Mus musculus)	IC50 (LoVo)	IC50 (U373 MG)	IC50 [1]	IC50 (A549)	IC50 [2]
C[C@@H]1C[C@@]2(NCCS2)C2(O)O[C@@H]3C[C@@]4(CO)[C@@H](CC[C@@H]5[C@@H]4CC[C@]4(C)[C@@H](C6=CC(=O)OC6)CC[C@]54CO)C[C@H]3O[C@@H]2O1 (some centres not stated)	21 nM	5 mg/kg	13 nM	31 nM	3 nM	4 nM	–
Cc1ccc(S(=O)(=O)OC[C@]23C[C@H]4OC5(O)[C@@H](O[C@H](C)C[C@@]56NC(=O)CS6)O[C@@H]4C[C@@H]2CC[C@@H]2[C@@H]3CC[C@]3(C)[C@@H](C4=CC(=O)OC4)CC[C@]23CO)cc1 (some centres not stated)	382 nM	–	89 nM	326 nM	45 nM	48 nM	–
CC(O)CCC(=O)OC[C@]12C[C@H]3OC4(O)[C@@H](O[C@H](C)C[C@@]45NC(=O)CS5)O[C@@H]3C[C@@H]1CC[C@@H]1[C@@H]2CC[C@]2(C)[C@@H](C3=CC(=O)OC3)CC[C@]12CO (some centres not stated)	1500 nM	>40 mg/kg	1560 nM	1190 nM	370 nM	414 nM	–
C[C@@H]1C[C@@]2(N=C(N)CS2)[C@]2(O)O[C@@H]3C[C@@]4(C=O)[C@@H](CC[C@@H]5[C@@H]4CC[C@]4(C)[C@@H](C6=CC(=O)OC6)CC[C@]54O)C[C@H]3O[C@@H]2O1	28 nM	5 mg/kg	10 nM	40 nM	4 nM	25 nM	68 nM
C[C@@H]1C[C@@]2(NC(=O)CS2)C2(O)O[C@@H]3C[C@@]4(COC(=O)c5ccccc5)[C@@H](CC[C@@H]5[C@@H]4CC[C@]4(C)[C@@H](C6=CC(=O)OC6)CC[C@]54CO)C[C@H]3O[C@@H]2O1 (some centres not stated)	3620 nM	>40 mg/kg	2370 nM	4170 nM	778 nM	625 nM	–
C[C@@H]1C[C@@]2(N[C@H](CC(=O)c3ccccc3)CS2)C2(O)O[C@@H]3C[C@@]4(CO)[C@@H](CC[C@@H]5[C@@H]4CC[C@]4(C)[C@@H](C6=CC(=O)OC6)CC[C@]54CO)C[C@H]3O[C@@H]2O1 (some centres not stated)	34 nM	80 mg/kg	18 nM	34 nM	4 nM	3 nM	–
C[C@@H]1C[C@@]2(N[C@@H](CC(=O)c3ccccc3)CS2)C2(O)O[C@@H]3C[C@@]4(CO)[C@@H](CC[C@@H]5[C@@H]4CC[C@]4(C)[C@@H](C6=CC(=O)OC6)CC[C@]54CO)C[C@H]3O[C@@H]2O1 (some centres not stated)	44 nM	80 mg/kg	18 nM	38 nM	4 nM	4 nM	–
CC(=O)OC[C@]12C[C@H]3OC4(O)[C@@H](O[C@H](C)C[C@@]45N=C(N)CS5)O[C@@H]3C[C@@H]1CC[C@@H]1[C@@H]2CC[C@]2(C)[C@@H](C3=CC(=O)OC3)CC[C@]12CO (some centres not stated)	4130 nM	>40 mg/kg	3540 nM	> 4150 nM	> 1280 nM	3700 nM	12100 nM
C[C@@H]1C[C@@]2(N[C@H](CC(O)c3ccccc3)CS2)C2(O)O[C@@H]3C[C@@]4(CO)[C@@H](CC[C@@H]5[C@@H]4CC[C@]4(C)[C@@H](C6=CC(=O)OC6)CC[C@]54CO)C[C@H]3O[C@@H]2O1 (some centres not stated)	31 nM	–	19 nM	28 nM	3 nM	2 nM	–
C[C@@H]1C[C@@]2(N[C@@H](CC(=O)c3ccccc3)CS2)C2(O)O[C@@H]3C[C@@]4(C=O)[C@@H](CC[C@@H]5[C@@H]4CC[C@]4(C)[C@@H](C6=CC(=O)OC6)CC[C@]54CO)C[C@H]3O[C@@H]2O1 (some centres not stated)	92 nM	10 mg/kg	100 nM	84 nM	22 nM	18 nM	–
Cc1ccc(S(=O)(=O)OC[C@]23C[C@H]4OC5(O)[C@@H](O[C@H](C)C[C@@]56N=C(N)CS6)O[C@@H]4C[C@@H]2CC[C@@H]2[C@@H]3CC[C@]3(C)[C@@H](C4=CC(=O)OC4)CC[C@]23CO)cc1 (some centres not stated)	5800 nM	10 mg/kg	1060 nM	9960 nM	1430 nM	2720 nM	–
COC(=O)OC[C@]12C[C@H]3OC4(O)[C@@H](O[C@H](C)C[C@@]45N=C(N)CS5)O[C@@H]3C[C@@H]1CC[C@@H]1[C@@H]2CC[C@]2(C)[C@@H](C3=CC(=O)OC3)CC[C@]12CO (some centres not stated)	442 nM	>40 mg/kg	245 nM	320 nM	49 nM	42 nM	–
C[C@@H]1C[C@@]2(N=C(N)CS2)C2(O[Si](C)(C)C)O[C@@H]3C[C@@]4(CO[Si](C)(C)C)[C@@H](CC[C@@H]5[C@@H]4CC[C@]4(C)[C@@H](C6=CC(=O)OC6)CC[C@]54CO[Si](C)(C)C)C[C@H]3O[C@@H]2O1 (some centres not stated)	> 10000 nM	>160 mg/kg	> 10000 nM	> 10000 nM	> 10000 nM	> 10000 nM	> 50000 nM
C[C@@H]1C[C@@]2(NCCS2)[C@]2(O)O[C@@H]3C[C@@]4(C=O)[C@@H](CC[C@@H]5[C@@H]4CC[C@]4(C)[C@@H](C6=CC(=O)OC6)CC[C@]54O)C[C@H]3O[C@@H]2O1	27 nM	1.25 mg/kg	17 nM	32 nM	4 nM	5 nM	–
CC(=O)OC[C@]12C[C@H]3OC4(O)[C@@H](O[C@H](C)C[C@@]45NC(=O)CS5)O[C@@H]3C[C@@H]1CC[C@@H]1[C@@H]2CC[C@]2(C)[C@@H](C3=CC(=O)OC3)CC[C@]12CO (some centres not stated)	4430 nM	>40 mg/kg	2770 nM	4600 nM	2780 nM	1860 nM	–
C[C@@H]1C[C@@]2(N=C(N)CS2)C2(O)O[C@@H]3C[C@@]4(COC(=O)c5ccccc5)[C@@H](CC[C@@H]5[C@@H]4CC[C@]4(C)[C@@H](C6=CC(=O)OC6)CC[C@]54CO)C[C@H]3O[C@@H]2O1 (some centres not stated)	> 10000 nM	>40 mg/kg	> 10000 nM	> 10000 nM	> 10000 nM	> 10000 nM	> 50000 nM
C[C@@H]1C[C@@]2(NC(=O)CS2)C2(O)O[C@@H]3C[C@@]4(COS(C)(=O)=O)[C@@H](CC[C@@H]5[C@@H]4CC[C@]4(C)[C@@H](C6=CC(=O)OC6)CC[C@]54CO)C[C@H]3O[C@@H]2O1 (some centres not stated)	> 10000 nM	–	8390 nM	7310 nM	3420 nM	3650 nM	–
C[C@@H]1C[C@@]2(N=C(N)CS2)C2(O)O[C@@H]3C[C@@]4(COC(=O)CCc5ccccc5)[C@@H](CC[C@@H]5[C@@H]4CC[C@]4(C)[C@@H](C6=CC(=O)OC6)CC[C@]54CO)C[C@H]3O[C@@H]2O1 (some centres not stated)	> 10000 nM	>40 mg/kg	4840 nM	> 10000 nM	> 10000 nM	4730 nM	–
C[C@@H]1C[C@@]2(NC(=O)CS2)C2(O)O[C@@H]3C[C@@]4(COC(=O)CCc5ccccc5)[C@@H](CC[C@@H]5[C@@H]4CC[C@]4(C)[C@@H](C6=CC(=O)OC6)CC[C@]54CO)C[C@H]3O[C@@H]2O1 (some centres not stated)	> 10000 nM	>40 mg/kg	> 10000 nM	4190 nM	> 10000 nM	> 10000 nM	–
C[C@@H]1C[C@@]2(N=C(N)CS2)C2(O)O[C@@H]3C[C@@]4(C=O)[C@@H](CC[C@@H]5[C@@H]4CC[C@]4(C)[C@@H](C6=CC(=O)OC6)CC[C@]54CO)C[C@H]3O[C@@H]2O1 (some centres not stated)	27 nM	10 mg/kg	5 nM	34 nM	4 nM	9 nM	–
C[C@@H]1C[C@@]2(N[C@H](CC(=O)c3ccccc3)CS2)C2(O)O[C@@H]3C[C@@]4(C=O)[C@@H](CC[C@@H]5[C@@H]4CC[C@]4(C)[C@@H](C6=CC(=O)OC6)CC[C@]54CO)C[C@H]3O[C@@H]2O1 (some centres not stated)	49 nM	10 mg/kg	33 nM	41 nM	7 nM	4 nM	–
C[C@@H]1C[C@@]2(NC(=O)CS2)C2(O[Si](C)(C)C)O[C@@H]3C[C@@]4(CO[Si](C)(C)C)[C@@H](CC[C@@H]5[C@@H]4CC[C@]4(C)[C@@H](C6=CC(=O)OC6)CC[C@]54CO[Si](C)(C)C)C[C@H]3O[C@@H]2O1 (some centres not stated)	2690 nM	–	931 nM	3720 nM	525 nM	657 nM	–
